CHRM4 antagonist – antagonists of human muscarinic M4 receptor (CHRM4) | P08173 | CHO-hM4 cells, ACh EC80, Fluo-8 calcium fluorescence | inhibition, % at 3 µM | actives 0.73% (n = 360,000);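 active = inhibition above its plate's cutoff, the mean inhibition of sample wells plus 3 SD, cut at about 27% in these data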
CHRM5 antagonist – blocks acetylcholine activation of human M5 receptor | actives 0.59% (n = 360,000) | AID 624040 | P08912 | CHO-hM5 cells, Fluo-8 calcium fluorescence, ACh EC80 | inhibition, % at 3 µM;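 active = inhibition above a per-plate cutoff, the mean of that plate's test compounds plus 3 SD, cut at about 27% in these data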
Target sequence (P08912 whole entry, looked up): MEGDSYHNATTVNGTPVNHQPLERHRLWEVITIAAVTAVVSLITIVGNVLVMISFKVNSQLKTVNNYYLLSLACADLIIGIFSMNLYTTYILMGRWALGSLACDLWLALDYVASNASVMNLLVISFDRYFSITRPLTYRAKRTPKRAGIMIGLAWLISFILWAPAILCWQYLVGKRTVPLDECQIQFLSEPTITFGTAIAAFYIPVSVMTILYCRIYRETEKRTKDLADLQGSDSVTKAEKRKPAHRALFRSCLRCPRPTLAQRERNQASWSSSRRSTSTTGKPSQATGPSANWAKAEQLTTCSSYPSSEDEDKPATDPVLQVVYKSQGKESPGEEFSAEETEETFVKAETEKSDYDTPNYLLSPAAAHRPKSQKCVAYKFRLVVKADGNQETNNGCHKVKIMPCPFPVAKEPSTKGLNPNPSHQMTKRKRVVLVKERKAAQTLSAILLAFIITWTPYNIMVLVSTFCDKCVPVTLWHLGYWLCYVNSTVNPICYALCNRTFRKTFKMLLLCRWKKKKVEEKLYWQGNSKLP
CHRM5 agonist – CHRM5 agonism in calcium assay. actives 0.19% (n = 360,000). P08912. activation, % at 3 µM. CHO-K1 hM5 cells, Fluo-8 calcium fluorescence; 0% DMSO wells, 100% maximal acetylcholine response. AID 624037;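 active = activation above the run's mean over test compounds plus 3 SD, cut at about 23% in these data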;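 note: signal is peak over basal fluorescence ratio across the kinetic read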
CHRM4 PAM – CHRM4 positive allosteric modulation; actives 0.4% (n = 360,000); activation, % at 3 µM; CHO-K1 hM4/Gqi5, Fluo-8 calcium fluorescence, ACh EC20; 0% = ACh EC20, 100% = maximal ACh;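 active = activation above its plate's cutoff, the mean activation of sample wells plus 3 SD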
M4 ag – agonists of human muscarinic M4 receptor (CHRM4) | actives 0.14% (n = 360,000) | activation, % at 3 µM | P08173 | AID 624127 | CHO-K1 hM4/Gqi5, Fluo-8 calcium fluorescence; vehicle 0%, full acetylcholine response 100%;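 active = activation above the run mean over all test wells plus 3 SD, cut at about 32% in these data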;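 note: peak over basal fluorescence ratio per well then scaled between controls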
CHRM5 PAM – positive allosteric modulators of human muscarinic M5 receptor; P08912; CHO-K1 hM5, Fluo-8 calcium, ACh EC20 PAM; 0% = ACh EC20, 100% = ACh EC100; activation, % at 3 µM; actives 0.3% (n = 360,000); AID 624038;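 active = activation above the run cutoff, the mean activation of all test compounds plus 3 SD, cut at about 18% in these data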
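System: CHO-K1 cell line with stable human muscarinic M5 receptor expression | Also added: EC20 acetylcholine as agonist stimulus | Compound: One concentration, 3 µM final (nominal) | Timing: Fluo-8 loading 80 min at 37 °C plus 30 min room temperature | Measured by: Fluo-8 calcium dye fluorescence, kinetic read | Read-out basis: % activation, ACh-normalized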
Of the large screens only hits and unclear results are named; the others gave an inactive call; ! = not active in a repeat. In the library only some 1.9% were active in any assay of this set; here they are far more common.

O=C(CCNC(=O)N1CC(=O)Nc2ccccc21)NCCc1cccc(F)c1	none
COc1cccc(/C=C/C(=O)OCCN2C(=O)c3ccccc3C2=O)c1	none
CCc1noc(C)c1C(=O)NC1CCCc2c1cnn2-c1ccc(C(C)(C)C)cc1 (stereo not drawn)	none
CC1(C)CC(=O)C2=C(C1)NC(=O)CC2c1cc2c(cc1Br)OCO2 (stereo not drawn)	CHRM4 PAM 24
c1ccc(-c2noc(-c3ccno3)n2)nc1	none
Cc1c(Cl)cccc1NC(=O)CNC(=O)c1ccc2c(c1)OCCO2	CHRM4 PAM 21.8
COc1ccc(Cl)cc1NC(=O)C/C(C)=N/NC(=O)C(=O)NCc1ccccc1	none
COc1ccc(OCC(=O)N2CCN(S(=O)(=O)c3ccc4c(c3)OCCO4)CC2)cc1	none
O=C(CSc1nnc(COc2cccc3cccnc23)o1)N1CCc2ccccc21	CHRM5 antagonist 28
COC(=O)c1ccc2c(c1)C(C)(C)C(/C=C/c1ccccc1O)=[N+]2C	CHRM5 agonist 23.5
COc1ccc(-c2nc(N3CCCCCC3)sc2C(=O)c2ccccc2)cc1	CHRM4 antagonist 33
CC1(C)N=C(N)N=C(N)N1c1ccccc1	none
CCOC(=O)C1(C)CCCCN1C(=O)c1cccnc1 (stereo not drawn)	CHRM4 PAM 19
CS(=O)(=O)c1ccc(NS(=O)(=O)c2ccc(Cl)c(C(=O)NCc3ccco3)c2)cc1	CHRM4 PAM 24
CCCCn1nnnc1C(c1cccs1)N1CCN(C/C=C/c2ccccc2)CC1 (stereo not drawn)	none
O=S(=O)(c1ccccc1)N1N=C(c2cccs2)CC1c1ccc(Br)cc1 (stereo not drawn)	CHRM4 PAM 21
COc1ccc(OC)c2[nH]c(=O)c(CCNC(=O)c3ccc(S(=O)(=O)N(C)C)cc3)cc12	CHRM4 PAM 28
O=C(NCC1CCN(Cc2ccc(Cl)cc2)CC1)C1CCCN(c2ncnc3c2nc2n3CCCCC2)C1 (stereo not drawn)	CHRM4 antagonist 83.8
CC1(C(=O)OCC(=O)Nc2ccc(C(N)=O)cc2)CC1(Cl)Cl (stereo not drawn)	none
Cc1ccc2oc(C(=O)NCc3ccccc3)cc(=O)c2c1	none
CCC(C)Sc1cccc(-c2nc3cc(C)ccn3c2NCc2ccccc2)c1 (stereo not drawn)	CHRM4 antagonist 44!
COc1cc(/C=C2\CC/C(=C\c3ccc(OCCO)c(OC)c3)C2=O)ccc1OCCO	CHRM5 agonist 55
COC(=O)[C@@]1(Cc2ccc(F)cc2)[C@H]2c3cc(C(=O)N4CCCC4)n(C)c3C[C@H]2CN1C(=O)c1ccccc1	none
COc1cc(N(C(C)=O)c2ccc(O)c(C(=O)O)c2)c2ncccc2c1	none
CC(=O)c1cccc(NS(=O)(=O)c2ccc3c(c2)N(C(C)=O)CCO3)c1	none
Cc1nn(-c2ccccc2)c(C)c1C(=O)OCC(=O)Nc1ccccc1C(F)(F)F	CHRM4 PAM 23
CCN(CC)CCCN(C(=O)c1ccc(Br)cc1)c1nc(-c2ccc(OC)cc2)cs1	CHRM4 PAM 46.5
CCN1C(=NCc2ccco2)N[C@@H](c2cccc(C(F)(F)F)c2)C(C(=O)OC)=C1C	CHRM4 antagonist 27
CCOc1ccc2cc(S(=O)(=O)N3CCCCC3)ccc2c1	none
O=C(O)CCCC(=O)N1CCN(c2nc(-c3ccccc3Cl)c3cc(Br)ccc3n2)CC1	none
Cc1nn(CC(=O)NCc2ccccc2)c(C)c1[N+](=O)[O-]	none
S=C(NCCC(c1ccccc1)c1ccccc1)Nc1ccc(Cl)cc1	CHRM5 antagonist 33
Cc1nc2nc(SCC(=O)NCCCN3CCCC(C)C3)nn2c(C)c1Cc1ccccc1Cl (stereo not drawn)	CHRM4 antagonist 31
Cc1ccc2c(c1)C(=O)C(=O)N2CCOc1ccccc1	CHRM5 agonist 24
CCc1nc2ccc(C(=O)NCc3ccc(OC)cc3)cn2c1N(C)Cc1ccc(OC)cc1	none
CCOc1ccc(S(=O)(=O)Nc2ccc(C(=O)NCC(c3ccccc3)N(C)C)cc2)cc1 (stereo not drawn)	none
O=C1CCCCC1C(O)(C(=O)c1ccccc1)c1ccccc1 (stereo not drawn)	none
COc1ccc(CSCCc2n[nH]c(=S)n2-c2ccccc2)cc1	CHRM4 antagonist 48.5
O=C(CCc1ccncc1)NC1CCCc2c1cnn2-c1ccc(F)cc1F (stereo not drawn)	none
COc1ccccc1NC(=O)c1ccc(NC(=O)COC(=O)C2(C)CC2(Cl)Cl)cc1 (stereo not drawn)	CHRM5 antagonist 28.8
Cc1cccc(C)c1N1C(=O)c2ccccc2NC(=O)C1C(=O)NCc1ccco1 (stereo not drawn)	none
O=C(NC1CC2CCCC(C1)N2C(=O)Nc1ccccc1)C1CC1 (stereo not drawn)	none
O=S(=O)(/C=C/C=C/S(=O)(=O)c1ccccc1)c1ccccc1	CHRM4 antagonist 43
CC(C[N+](C)(C)C)OC(=O)C1(c2ccccc2)CCCC1 (stereo not drawn)	CHRM5 antagonist 42
O=C(NCCCN1CCOCC1)c1cc(S(=O)(=O)N2CCOCC2)ccc1Cl	none
O=C1NC[C@H](c2ccccc2)OC(=O)[C@@H](Cc2ccc(F)cc2)C/C=C\C[C@H]1CC(=O)N(CCO)Cc1ccccc1	CHRM4 antagonist 34, M4 ag 36
CC(C)(C)n1nnnc1C(c1ccccc1OC(F)(F)F)N1CCN(C/C=C/c2ccccc2)CC1 (stereo not drawn)	none
O=C(Nc1cc(Cl)ccc1C(=O)O)c1ccc(CN2C(=O)c3ccccc3C2=O)cc1	none
COc1ccc(OC)c(NC(=O)C2(C)CCN2CCOc2ccccc2)c1 (stereo not drawn)	none
Oc1ccc(Cl)cc1C1=NNC(c2ccc(Cl)cc2)C1 (stereo not drawn)	none
CC(C)c1ccc(NC(=O)CN2C(=O)NC3(CCCCCCC3)C2=O)cc1	none
COc1cc(C2CC(=O)NC3=C2C(=O)CC(C)(C)C3)cc(OC)c1O (stereo not drawn)	CHRM5 antagonist 27.2
CCCC(=O)c1c(NC(C)C)cc(C)oc1=O	CHRM4 PAM 39
O=C(CCN1C(=O)S/C(=C/c2ccc(F)cc2)C1=O)Nc1ccc(O)c(C(=O)O)c1	none
CC1CC(C)CN(c2ncc3c(n2)CC(c2ccccc2Cl)CC3=O)C1 (stereo not drawn)	none
COC(=O)C1=C(C)NC2=C(C(=O)CCC2)C1c1ccc(-c2ccsc2C(=O)OC)o1 (stereo not drawn)	M4 ag 37
Cc1ccc2c(c1)cc1c(=O)n(CC(=O)N(C)c3ccccc3)nc(C)n12	CHRM4 PAM 16
